Measurements taken from ChEMBL document CHEMBL2177078, “New positron emission tomography (PET) radioligand for imaging σ-1 receptors in living subjects” (J Med Chem, 2012).
The source made the active and inactive calls. No cut-off for these calls is given here.

Tests used:
[1] = Displacement of [3H]di-o-tolylguanidine from Sigma2 receptor in rat liver homogenate; assay type: tissue-based
How it was run: (§1)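 Competition binding of unlabeled ligand in rat brain or rat liver homogenates. S2R binding run in the presence of 300 nM 1 to mask S1R sites. Liver assays run on a 96-well platform.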

[2] = Displacement of [3H]di-o-tolylguanidine from Sigma2 receptor in rat brain homogenate; assay type: tissue-based; how it was run: as §1
[3] = target: T1, Sigma non-opioid intracellular receptor 1 (Rattus norvegicus, UniProt Q9R0C9); assay: Displacement of [3H](+)-pentazocine from Sigma1 receptor in rat brain homogenate; assay type: tissue-based
T1 sequence (Q9R0C9 whole entry): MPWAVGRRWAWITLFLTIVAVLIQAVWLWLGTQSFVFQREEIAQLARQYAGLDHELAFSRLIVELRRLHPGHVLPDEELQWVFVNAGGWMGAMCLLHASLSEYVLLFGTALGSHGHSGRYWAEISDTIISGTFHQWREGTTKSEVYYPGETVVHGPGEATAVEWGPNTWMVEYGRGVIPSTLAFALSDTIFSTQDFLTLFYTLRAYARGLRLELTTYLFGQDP

Mus musculus [4] = organism: Mus musculus; assay: Biodistribution in mouse corpus callosum at 200 uCi after 60 mins by autoradiography; assay type: ADME, organism-based; conditions: in vivo, 1 h
How it was run: (§2)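 Mice injected iv with 200-250 μCi tracer; brains taken 60 min later after saline perfusion, snap frozen and cut as 12 μm sagittal sections. Sections air-dried 10 min, exposed to 18F-sensitive phosphor screens 12 h at 4 °C, then imaged; anatomy confirmed by Nissl staining. Blocking arm given BD1047 (1 mg/kg) 10 min before tracer.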

Cerebellum = assay: Biodistribution in mouse cerebellum at 200 uCi after 60 mins by autoradiography; assay type: ADME, organism-based; conditions: in vivo, 1 h; how it was run: as §2
Hippocampus = assay: Biodistribution in mouse hippocampus at 200 uCi after 60 mins by autoradiography; assay type: ADME, organism-based; conditions: in vivo, 1 h; how it was run: as §2
Cortex = assay: Biodistribution in mouse cortex at 200 uCi after 60 mins by autoradiography; assay type: ADME, organism-based; conditions: in vivo, 1 h; how it was run: as §2
Mus musculus [5] = organism: Mus musculus; assay: Biodistribution in mouse brain facial nucleus at 200 uCi after 60 mins by autoradiography; assay type: ADME, organism-based; conditions: in vivo, 1 h; how it was run: as §2
Brain [6] = assay: Drug uptake in Balb C mouse brain at 630-690 uCi, iv after 60 mins by HPLC analysis; assay type: ADME, organism-based; conditions: in vivo, 1 h
How it was run: (§3)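 Balb C mice (n=2 per time point) received 630-690 μCi tracer iv; brain and liver collected at 30 and 60 min. Tissue homogenized in 500 μL ice-cold acetonitrile, centrifuged 9,400 g for 4 min. Supernatants run on reversed-phase radio-HPLC; percent intact parent = parent peak area/total peak area × 100, decay corrected to dosing. Extraction efficiency checked by gamma counting.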

Liver [7] = assay: Drug uptake in Balb C mouse liver at 630-690 uCi, iv after 60 mins by HPLC analysis; assay type: ADME, organism-based; conditions: in vivo, 1 h; how it was run: as §3
Brain [8] = assay: Drug uptake in Balb C mouse brain at 630-690 uCi, iv after 30 mins by HPLC analysis; assay type: ADME, organism-based; conditions: in vivo, 0.5 h; how it was run: as §3
Liver [9] = assay: Drug uptake in Balb C mouse liver at 630-690 uCi, iv after 30 mins by HPLC analysis; assay type: ADME, organism-based; conditions: in vivo, 0.5 h; how it was run: as §3
Brain [10] = assay: Biodistribution in mouse brain at 200 uCi administered 10 mins post BD1047 treatment measured after 60 mins by autoradiography; assay type: ADME, organism-based; conditions: in vivo, 1 h; how it was run: as §2
Mus musculus [11] = organism: Mus musculus; assay: Biodistribution in mouse midbrain at 200 uCi after 60 mins by autoradiography; assay type: ADME, organism-based; conditions: in vivo, 1 h; how it was run: as §2
Brain [12] = assay: Biodistribution in mouse brain assessed as reduction in compound uptake at 95-125 uCi, iv administered 10 mins post BD1047 treatment measured after 60 mins by PET imaging; assay type: ADME, organism-based; conditions: in vivo, 1 h
How it was run: (§4)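 Normal Balb C mice (20-30 g) under isoflurane (3% induction, 1-3% maintenance). […] Dynamic list-mode microPET acquisition started just before injection and ran 60 min; images reconstructed by 2D OSEM, whole-brain time-activity curves.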

Brain [13] = assay: Biodistribution in mouse brain assessed as reduction in compound uptake at 95-125 uCi, iv administered 10 mins post FTC-146 treatment measured after 60 mins by PET imaging; assay type: ADME, organism-based; conditions: in vivo, 1 h
How it was run: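 Normal Balb C mice (20-30 g) under isoflurane (3% induction, 1-3% maintenance). […] Dynamic microPET list-mode acquisition for 60 min, OSEM reconstruction. Whole-brain uptake from time-activity curves, reduction read at 60 min.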

CHO [14] = assay: Cellular uptake in CHO cells after 30 to 120 mins by gamma counting; assay type: ADME, cell-based, Cricetulus griseus; conditions: chinese hamster
How it was run: (§5)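 CHO cells grown in Ham's F-12, seeded 2 × 10^5 per well, transfected 24 h later with 0.8 μg empty pcDNA (control) or 0.8 μg S1R (OPRS1) DNA; medium refreshed at 12 h. At 24 h post-transfection, exposed to [18F] tracer (2 μCi/well) for 30 and 120 min, triplicate wells. Washed twice with cold PBS, lysed in 1 N NaOH, gamma counted; normalized to Bradford protein.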

Brain [15] = assay: Biodistribution in mouse brain at 95-125 uCi, iv by PET imaging; assay type: ADME, organism-based; conditions: in vivo; how it was run: as §4
Brain [16] = assay: Biodistribution in mouse brain assessed as reduction in compound uptake at 95-125 uCi, iv administered 10 mins post haloperidol treatment measured after 60 mins by PET imaging; assay type: ADME, organism-based; conditions: in vivo, 1 h; how it was run: as §4
[17] = Binding affinity to acetylcholine esterase at 100 nM
[18] = Binding affinity to sodium channel site 2 at 100 nM
[19] = Binding affinity to calcium channel L type at 100 nM
[20] = Binding affinity to alpha bungarotoxin insensitive neuronal nicotinic receptor at 100 nM
[21] = Binding affinity to peripheral muscarinic receptor at 100 nM
[22] = target: T2, Muscarinic acetylcholine receptor M2 (Homo sapiens) (UniProt P08172); assay: Binding affinity to muscarinic M2 receptor at 100 nM
T2 sequence (whole entry): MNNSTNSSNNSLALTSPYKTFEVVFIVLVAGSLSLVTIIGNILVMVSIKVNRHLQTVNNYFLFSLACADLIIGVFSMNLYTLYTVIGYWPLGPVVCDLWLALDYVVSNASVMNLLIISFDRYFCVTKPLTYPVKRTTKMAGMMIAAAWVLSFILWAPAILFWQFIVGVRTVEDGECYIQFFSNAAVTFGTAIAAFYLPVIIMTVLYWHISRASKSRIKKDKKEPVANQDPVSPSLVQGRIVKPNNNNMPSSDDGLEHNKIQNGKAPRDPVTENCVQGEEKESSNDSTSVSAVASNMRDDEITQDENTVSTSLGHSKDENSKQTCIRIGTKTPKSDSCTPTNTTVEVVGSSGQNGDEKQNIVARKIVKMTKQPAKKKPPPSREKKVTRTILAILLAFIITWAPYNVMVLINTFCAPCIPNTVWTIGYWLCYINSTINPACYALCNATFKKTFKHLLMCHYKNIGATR

[23] = target: Histamine H2 receptor (Homo sapiens) (UniProt P25021); assay: Binding affinity to histamine H2 receptor at 100 nM
Chain of Histamine H2 receptor (Homo sapiens) (P25021 whole entry): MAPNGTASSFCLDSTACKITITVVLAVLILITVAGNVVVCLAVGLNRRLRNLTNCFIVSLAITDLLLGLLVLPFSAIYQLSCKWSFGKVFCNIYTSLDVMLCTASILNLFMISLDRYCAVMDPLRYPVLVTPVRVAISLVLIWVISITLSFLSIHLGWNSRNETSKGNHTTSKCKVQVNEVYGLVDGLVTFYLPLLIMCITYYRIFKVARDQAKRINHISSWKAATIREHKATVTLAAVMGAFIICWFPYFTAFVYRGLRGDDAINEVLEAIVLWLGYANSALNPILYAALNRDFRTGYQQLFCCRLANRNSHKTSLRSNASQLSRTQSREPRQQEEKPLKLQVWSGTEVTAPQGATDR

[24] = Binding affinity to alpha-2 adrenergic receptor at 100 nM
[25] = target: Sigma non-opioid intracellular receptor 1 (Homo sapiens) (UniProt Q99720); assay: Binding affinity to Sigma1 receptor overexpressed in CHO cells after 30 to 120 mins by gamma counting; assay type: cell-based; conditions: tested as the 18F-labelled form; how it was run: as §5
Chain of Sigma non-opioid intracellular receptor 1 (Homo sapiens) (Q99720 whole entry): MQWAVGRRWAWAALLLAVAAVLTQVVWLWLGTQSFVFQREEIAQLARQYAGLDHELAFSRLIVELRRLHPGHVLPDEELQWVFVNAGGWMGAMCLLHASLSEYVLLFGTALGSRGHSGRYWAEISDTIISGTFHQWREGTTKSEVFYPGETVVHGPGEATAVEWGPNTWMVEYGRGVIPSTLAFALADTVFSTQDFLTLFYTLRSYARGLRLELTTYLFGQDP

[26] = target: Sigma non-opioid intracellular receptor 1 (Homo sapiens) (UniProt Q99720); assay: Binding affinity to Sigma1 receptor overexpressed in CHO cells after 120 mins by gamma counting relative to control; assay type: cell-based; conditions: tested as the 18F-labelled form
How it was run: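 CHO cells grown in Ham's F-12, 2 × 10^5 per well, transfected 24 h later with 0.8 μg empty pcDNA (control) or S1R (OPRS1) cDNA; medium refreshed at 12 h. At 24 h post-transfection, 2 μCi [18F] tracer per well; triplicates; 30 and 120 min uptake, two cold PBS washes, 1 N NaOH lysis, γ counting, normalized to Bradford protein.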

[27] = target: T1, Sigma non-opioid intracellular receptor 1; assay: Displacement of [3H](+)-pentazocine from Sigma1 receptor in rat liver homogenate; assay type: tissue-based
[28] = target: Sodium-dependent noradrenaline transporter (Homo sapiens) (UniProt P23975); assay: Binding affinity to norepinephrine transporter at 100 nM
Chain of Sodium-dependent noradrenaline transporter (Homo sapiens) (P23975 whole entry): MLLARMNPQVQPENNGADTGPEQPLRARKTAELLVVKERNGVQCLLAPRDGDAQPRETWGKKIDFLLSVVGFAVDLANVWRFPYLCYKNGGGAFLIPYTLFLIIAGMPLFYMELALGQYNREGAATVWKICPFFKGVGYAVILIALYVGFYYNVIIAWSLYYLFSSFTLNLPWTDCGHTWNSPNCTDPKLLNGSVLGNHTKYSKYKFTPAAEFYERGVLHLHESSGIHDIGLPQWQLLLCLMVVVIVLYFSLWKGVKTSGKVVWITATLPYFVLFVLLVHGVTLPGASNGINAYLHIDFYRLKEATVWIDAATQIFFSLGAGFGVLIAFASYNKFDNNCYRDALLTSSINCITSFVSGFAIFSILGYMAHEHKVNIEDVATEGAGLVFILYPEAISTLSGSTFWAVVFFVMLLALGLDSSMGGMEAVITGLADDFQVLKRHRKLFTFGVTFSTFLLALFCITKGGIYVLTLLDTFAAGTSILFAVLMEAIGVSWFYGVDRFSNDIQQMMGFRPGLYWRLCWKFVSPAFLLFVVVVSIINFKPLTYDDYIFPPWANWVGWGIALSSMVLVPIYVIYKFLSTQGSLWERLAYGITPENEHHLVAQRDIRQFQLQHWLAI

CHO [29] = assay: Cellular uptake in CHO cells after 30 to 120 mins by liquid scintillation counting; assay type: ADME, cell-based, Cricetulus griseus; conditions: chinese hamster
How it was run: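 Uptake in CHO cells in Ham's F-12, empty-pcDNA or S1R-transfected (0.8 μg DNA, 2 × 10^5 cells/well). [18F]13 at 2 μCi per well or [3H]1, 30 and 120 min, triplicate. Cells washed with cold PBS and lysed in 1 N NaOH. Counted by gamma counter (18F) or liquid scintillation (3H), normalized to Bradford protein.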

Q: With `CCCc1ccc2c(c1)sc(=O)n2CCN1CCCCCC1` as the molecule, how does the Ki [1] read?
A: 247 nM

Q: What about the Ki [2] of the same molecule?
A: 627 nM

Q: And the Ki [3]?
A: 1.7 nM

Q: For `O=c1sc2cc(CCC[18F])ccc2n1CCN1CCCCCC1`, which Drug uptake (Mus musculus [4]) is on record?
A: Not Active

Q: And the Drug uptake (Cerebellum)?
A: Active

Q: What about the Drug uptake (Hippocampus) of the same molecule?
A: Active

Q: And the Drug uptake (Cortex)?
A: Active

Q: And the Drug uptake (Mus musculus [5])?
A: Active

Q: And the Drug uptake (Brain [6])?
A: 100%

Q: And the Drug uptake (Liver [7])?
A: 27%

Q: And the Drug uptake (Brain [8])?
A: 100%

Q: What about the Drug uptake (Liver [9]) of the same molecule?
A: 34%

Q: And the Drug uptake (Brain [10])?
A: Not Active

Q: And the Drug uptake (Mus musculus [11])?
A: Active

Q: What about the Drug uptake (Brain [12]) of the same molecule?
A: 81%

Q: And the Drug uptake (Brain [13])?
A: 82%

Q: And the Drug uptake (CHO [14])?
A: Active

Q: And the Drug uptake (Brain [15])?
A: Active

Q: What about the Drug uptake (Brain [16]) of the same molecule?
A: 80%

Q: Which results are given for `O=c1sc2cc(CCCF)ccc2n1CCN1CCCCCC1`?
A: Activity [17]: < 50%; Activity [18]: < 50%; Activity [19]: < 50%; Activity [20]: < 50%; Activity [21]: < 50%; Activity [22]: < 50%; Activity [23]: < 50%; Activity [24]: < 50%; Activity [25]: Active; fold change (FC) [26]: 4; Ki [1]: 467 nM; Ki [27]: 0.96 nM; Activity [28]: < 50%

Q: Which Drug uptake (CHO [29]) does the source give for `[3H]c1cc2c(c([3H])c1O)[C@@]1(C)CCN(CC=C(C)C)[C@@H](C2)[C@H]1C` here?
A: Active
